# Test results published in ChEMBL document CHEMBL1147670, “2,6-disubstituted and 2,6,8-trisubstituted purines as adenosine receptor antagonists” (J Med Chem, 2006).
# pIC50, pKi: −log10 of the molar value. Calls of active or inactive are those of the source. No cut-off for these calls is given here.
# Assays:
# Adenosine receptor A1 [1] = biological target: T1, Adenosine receptor A1 (Homo sapiens, UniProt P30542); assay: Displacement of [3H]DPCPX from human adenosine A1 receptor expressed in CHO cells; format: cell-based
# T1 sequence (P30542 whole entry): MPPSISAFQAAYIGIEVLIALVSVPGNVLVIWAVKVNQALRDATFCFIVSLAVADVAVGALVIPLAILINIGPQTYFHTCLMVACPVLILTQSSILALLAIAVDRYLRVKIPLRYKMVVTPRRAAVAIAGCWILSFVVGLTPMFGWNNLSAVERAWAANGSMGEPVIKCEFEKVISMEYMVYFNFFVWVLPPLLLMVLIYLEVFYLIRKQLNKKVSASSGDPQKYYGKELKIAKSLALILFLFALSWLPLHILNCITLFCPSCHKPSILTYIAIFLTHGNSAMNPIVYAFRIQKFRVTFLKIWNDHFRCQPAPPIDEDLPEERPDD
# Procedure, shortened: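 Competition binding against [³H]DPCPX (K_D 1.6 nM) at human A1 receptors expressed in CHO cells. Ki was derived by nonlinear regression, mean ± SEM, n = 3.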
# Adenosine receptor A2a [2] = biological target: T2, Adenosine receptor A2a (Homo sapiens, UniProt P29274); assay: Displacement of [3H]ZM 241385 from human adenosine A2a receptor expressed in HEK293 cells at 1 uM; format: cell-based
# Procedure, shortened: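 Single-point screen at 1 µM for % displacement of specific [³H]ZM 241385 binding at human A2A receptors in HEK 293 cells, n = 2.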
# Adenosine receptor A3 = biological target: T3, Adenosine receptor A3 (Homo sapiens, UniProt P0DMS8); assay: Displacement of [125I]AB-MECA from human adenosine A3 receptor expressed in HEK293 cells; format: cell-based
# T3 sequence (P0DMS8 whole entry): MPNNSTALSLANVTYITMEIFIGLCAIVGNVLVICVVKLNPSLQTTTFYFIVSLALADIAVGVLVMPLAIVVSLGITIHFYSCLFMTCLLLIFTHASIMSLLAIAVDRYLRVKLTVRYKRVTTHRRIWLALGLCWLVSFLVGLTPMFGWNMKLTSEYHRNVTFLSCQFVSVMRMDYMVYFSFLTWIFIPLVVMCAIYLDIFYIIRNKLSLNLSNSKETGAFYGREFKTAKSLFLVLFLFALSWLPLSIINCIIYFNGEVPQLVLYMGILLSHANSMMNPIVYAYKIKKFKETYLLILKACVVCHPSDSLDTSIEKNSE
# Adenosine receptor A2a [3] = biological target: T2, Adenosine receptor A2a; assay: Displacement of [3H]ZM 241385 from human adenosine A2a receptor expressed in HEK293 cells; format: cell-based
# Procedure, shortened: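 Radioligand competition using [³H]ZM 241385 (K_D 1.0 nM) at human A2A receptors expressed in HEK 293 cells. Ki was obtained by nonlinear regression, ± SEM, n = 3.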
# [4] = biological target: T4, Adenosine receptor A1 (Homo sapiens) (UniProt P30542); assay: Displacement of [3H]DPCPX from human adenosine A1 receptor expressed in CHO cells at 1 uM; format: cell-based
# T4 sequence (whole entry): T1 sequence (P30542 whole entry)
# Procedure, shortened: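 Inhibition of specific [³H]DPCPX binding to human A1 receptors in CHO cells by test compound at 1 µM, reported as % displacement, n = 2.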
# Adenosine receptor A1 [5] = biological target: T1, Adenosine receptor A1; assay: (§1) Activity against human adenosine A1 receptor in CHO cells assessed by the antagonizing effect of 100 nM CPA on forskolin-induced cAMP production; format: functional, cell-based
# Procedure, shortened: (§2)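 Whole-cell cAMP assay in CHO cells expressing human A1 receptor, 2 × 10⁵ cells/well grown overnight as a monolayer. Cells were pretreated 30 min at 37 °C with adenosine deaminase 0.8 IU/mL, rolipram 50 µM and cilostamide 50 µM in HEPES/DMEM pH 7.4. Compound was then given against 100 nM CPA, followed by forskolin 10 µM for 15 min. cAMP was measured by [³H]cAMP/PKA competition. A full concentration-response curve gave K_B.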
# [6] = biological target: T4, Adenosine receptor A1 (Homo sapiens); assay: Activity against human adenosine A1 receptor in CHO cells by increase of forskolin-induced cAMP production at 100 nM; format: functional, cell-based; conditions: filed as antagonist
# Procedure, shortened: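 Human A1-expressing CHO monolayers were preincubated 30 min at 37 °C with adenosine deaminase (0.8 IU/mL), rolipram and cilostamide (50 µM each) in HEPES/DMEM pH 7.4. Test compound at 100 nM was added for 10 min, then forskolin 10 µM for 15 min, and the reaction was stopped with ice-cold 0.1 M HCl. cAMP was measured by [³H]cAMP competition for PKA. Forskolin alone was set at 100% and CPA 1 µM at 0%. At least three experiments in duplicate.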
# [7] = biological target: Adenosine receptors; A1 & A2a (Homo sapiens) (UniProt P30542+P29274); assay: Selectivity for human adenosine A1 receptor over adenosine A2a receptor; format: protein assay
# Procedure, shortened: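 Ki values from radioligand displacement binding at each receptor. Human A1 expressed in CHO cells with [3H]DPCPX (KD 1.6 nM); human A2A expressed in HEK 293 cells with [3H]ZM 241385 (KD 1.0 nM). Ki from nonlinear regression, mean ± SEM (n = 3); selectivity compares the A1 and A2A Ki values.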
# [8] = biological target: T4, Adenosine receptor A1 (Homo sapiens); assay: as §1; format: functional, cell-based; procedure, shortened: as §2
# T2 sequence (P29274 whole entry): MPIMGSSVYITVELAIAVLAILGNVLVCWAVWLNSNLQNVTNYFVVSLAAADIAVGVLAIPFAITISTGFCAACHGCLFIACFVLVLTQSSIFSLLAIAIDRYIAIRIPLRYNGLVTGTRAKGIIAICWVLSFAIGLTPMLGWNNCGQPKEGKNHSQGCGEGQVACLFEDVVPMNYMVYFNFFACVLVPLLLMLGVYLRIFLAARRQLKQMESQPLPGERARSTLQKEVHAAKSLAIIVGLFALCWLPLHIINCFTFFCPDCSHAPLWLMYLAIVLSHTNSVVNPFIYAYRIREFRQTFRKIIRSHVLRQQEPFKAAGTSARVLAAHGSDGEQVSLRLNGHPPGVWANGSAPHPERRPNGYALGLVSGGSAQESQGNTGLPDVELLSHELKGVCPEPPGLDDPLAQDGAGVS
# Adenosine receptors; A1 & A2a (Homo sapiens), sequence (P29274 whole entry, looked up, one chain of several): as the sequence (P29274 whole entry) above
Compound,pKi (Adenosine receptor A1 [1]),Activity (Adenosine receptor A2a [2]) [%],pKi (Adenosine receptor A3),pKi (Adenosine receptor A2a [3]),other results
Cc1ccc(-c2nc(-c3ccc(C)cc3)c3[nH]cnc3n2)cc1,6.63,4,8.03,,
Clc1ccc(-c2nc(-c3ccccc3)c3[nH]cnc3n2)cc1,7.57,,7.03,6.50,
Clc1ccc(-c2[nH]c(-c3ccccc3)nc3nc(C4CCCCC4)nc2-3)cc1Cl,7.43,20.3,,,
Cn1c(C2CCCCC2)nc2c(-c3ccccc3)nc(-c3ccccc3)nc21,,0,,,Activity [4]: 24%
Clc1ccc(-c2[nH]c(-c3ccccc3)nc3nc(C4CCCCC4)nc2-3)cc1,,24,,,
COc1ccc(-c2nc(-c3ccc(OC)cc3)c3[nH]cnc3n2)cc1,,37,6.78,,Activity [4]: 40%
c1ccc(-c2nc(-c3ccccc3)c3[nH]c(-c4ccccc4)nc3n2)cc1,7.68,,7.31,7.18,
Cc1ccc(-c2nc(-c3ccccc3)nc3nc(C4CCCCC4)[nH]c23)cc1,7.44,,,,
Cc1ccc(-c2[nH]c(-c3ccccc3)nc3nc(C4CCCCC4)nc2-3)cc1,,9,,,
COc1ccc(-c2nc(-c3ccccc3)c3[nH]cnc3n2)cc1,7.49,47,8.40,,
Clc1ccc(-c2nc(-c3ccc(Cl)cc3)c3[nH]cnc3n2)cc1,,11,7.17,,Activity [4]: 21%
Clc1ccc(-c2nc(-c3ccccc3)nc3nc(C4CCCCC4)[nH]c23)cc1,7.60,,6.61,,

# More lines, main results first:
pKi (Adenosine receptor A1 [1]),Activity (Adenosine receptor A2a [2]) [%],pKi (Adenosine receptor A3),pKi (Adenosine receptor A2a [3]),Compound,other results
8.43,27,6.86,,COc1ccc(-c2[nH]c(-c3ccccc3)nc3nc(C4CCCCC4)nc2-3)cc1,
9.14,,6.70,6.93,c1ccc(-c2nc(-c3ccccc3)c3nc(C4CCCCC4)nc-3[nH]2)cc1,pIC50 (Adenosine receptor A1 [5]): 6.32
8.39,,7.42,7.28,c1ccc(-c2nc(-c3ccccc3)c3[nH]cnc3n2)cc1,
9.09,,8.02,6.83,CC(C)c1nc2[nH]c(-c3ccccc3)nc(-c3ccccc3)c-2n1,Activity [6]: Antagonist
9.54,,7.46,7.26,c1ccc(-c2nc(-c3ccccc3)c3nc(C4CCCC4)nc-3[nH]2)cc1,Ratio Ki [7]: 190; Activity [8]: Active
8.36,,7.77,6.78,CCCc1nc2nc(-c3ccccc3)nc(-c3ccccc3)c2[nH]1,
8.40,,8.03,6.54,Cc1ccc(-c2nc(-c3ccccc3)c3[nH]cnc3n2)cc1,
